Experiments:
Format in all cases: functional
A549 = assay: Antitumor activity against A549/ATCC cell line; details: Homo sapiens
How it was run: (§1)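 Drugs were screened against a panel of up to 60 human cancer cell lines. The end-point was LC50, the drug concentration lethal to 50% of the cancer cells. Values were expressed as log LC50 and plotted as mean graphs centred on the log of the panel-mean LC50. Bars to the right mark lines with lower log LC50 than the mean.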

CCRF-CEM = assay: Antitumor activity against CCRF-CEM leukemia cell line; details: Homo sapiens, read-out: Log LC50 (the source's name) (converted); how it was run: as §1
COLO 205 = assay: Antitumor activity against COLO 205 cell line; details: Homo sapiens, read-out: Log LC50 (the source's name) (converted); how it was run: as §1
DMS-114 = assay: Antitumor activity against DMS 114 cell line; details: Homo sapiens; how it was run: as §1
EKVX = assay: Antitumor activity against EKVX cell line; details: Homo sapiens; how it was run: as §1
HCT-116 = assay: Antitumor activity against HCT116 cell line; details: Homo sapiens, read-out: Log LC50 (the source's name) (converted); how it was run: as §1
HOP-62 = assay: Antitumor activity against HOP-62 cell line; details: Homo sapiens; how it was run: as §1
HL-60 = assay: Antitumor activity against HL-60(TB) leukemia cell line; details: Homo sapiens, read-out: Log LC50 (the source's name) (converted); how it was run: as §1
HOP-92 = assay: Antitumor activity against HOP-92 cell line; details: Homo sapiens, read-out: Log LC50 (the source's name) (converted); how it was run: as §1
HT-29 = assay: Antitumor activity against HT 29 cell line; details: Homo sapiens, read-out: Log LC50 (the source's name) (converted); how it was run: as §1
K562 = assay: Antitumor activity against K-562 leukemia cell line; details: Homo sapiens, read-out: Log LC50 (the source's name) (converted); how it was run: as §1
KM12 = assay: Antitumor activity against KM 12 cell line; details: Homo sapiens, read-out: Log LC50 (the source's name) (converted); how it was run: as §1
KM-20L2 = assay: Antitumor activity against KM 20L2 cell line; details: Homo sapiens; how it was run: as §1
IGROV-1 = assay: Antitumor activity against IGROVI cell line; details: Homo sapiens; how it was run: as §1
LXFL 529 = assay: Antitumor activity against […] cell line; details: Homo sapiens; how it was run: as §1
M14 = assay: Antitumor activity against M 14 cell line; details: Homo sapiens; how it was run: as §1
M19-MEL = assay: Antitumor activity against M 19-MEL cell line; details: Homo sapiens; how it was run: as §1
LOX IMVI [1] = assay: Antitumor activity against LOX IMVI cell line; details: Homo sapiens; how it was run: as §1
MOLT-4 = assay: Antitumor activity against MOLT-4 leukemia cell line; details: Homo sapiens; how it was run: as §1
Malme-3M = assay: Antitumor activity against MALME-3M cell line; details: Homo sapiens; how it was run: as §1
NCI-H522 = assay: Antitumor activity against NCI-H522 cell line; details: Homo sapiens; how it was run: as §1
NCI-H226 = assay: Antitumor activity against NCI-H226 cell line; details: Homo sapiens; how it was run: as §1
OVCAR-8 = assay: Antitumor activity against OVCAR-8 cell line; details: Homo sapiens, read-out: Log LC50 (the source's name) (converted); how it was run: as §1
OVCAR-3 = assay: Antitumor activity against OVCAR-3 cell line; details: Homo sapiens; how it was run: as §1
NCI-H23 = assay: Antitumor activity against NCI-1123 cell line; details: Homo sapiens, read-out: Log LC50 (the source's name) (converted); how it was run: as §1
NCI-H322M = assay: Antitumor activity against NCI-H322M cell line; details: Homo sapiens, read-out: Log LC50 (the source's name) (converted); how it was run: as §1
NCI-H460 = assay: Antitumor activity against NCI-11460 cell line; details: Homo sapiens, read-out: Log LC50 (the source's name) (converted); how it was run: as §1
OVCAR-5 = assay: Antitumor activity against OVCAR-5 cell line; details: Homo sapiens; how it was run: as §1
RPMI-8226 = assay: Antitumor activity against RPMI-8226 leukemia cell line; details: Homo sapiens, read-out: Log LC50 (the source's name) (converted); how it was run: as §1
CAKI-1 = assay: Antitumor activity against Renal cancer CAKI-1 cell line; details: Homo sapiens, read-out: Log LC50 (the source's name) (converted); how it was run: as §1
786-0 = assay: Antitumor activity against Renal cancer 786-O cell line; details: Homo sapiens; how it was run: as §1
A498 = assay: Antitumor activity against Renal cancer A498 cell line; details: Homo sapiens, read-out: Log LC50 (the source's name) (converted); how it was run: as §1
ACHN = assay: Antitumor activity against Renal cancer ACHN cell line; details: Homo sapiens, read-out: Log LC50 (the source's name) (converted); how it was run: as §1
SN12C = assay: Antitumor activity against Renal cancer SN 12C cell line; details: Homo sapiens; how it was run: as §1
TK-10 = assay: Antitumor activity against Renal cancer TK-10 cell line; details: Homo sapiens; how it was run: as §1
UO-31 = assay: Antitumor activity against Renal cancer UO-31 cell line; details: Homo sapiens; how it was run: as §1
SK-MEL-2 = assay: Antitumor activity against SK-MEL-2 cell line; details: Homo sapiens, read-out: Log LC50 (the source's name) (converted); how it was run: as §1
SF-539 = assay: Antitumor activity against SF-539 cell line; details: Homo sapiens; how it was run: as §1
SNB-19 = assay: Antitumor activity against SNB-19 cell line; details: Homo sapiens
How it was run: (§2)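 Screened against a panel of up to 60 human cancer cell lines. Read-out is LC50, the drug concentration lethal to 50% of the cells, expressed as log LC50. The mean log LC50 across the screened lines is the centre line of the mean graph. Each line's deviation from that mean is shown as a bar.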

SNB- = assay: Antitumor activity against SNB-71 cell line; details: Homo sapiens, read-out: Log LC50 (the source's name) (converted); how it was run: as §2
SR = assay: Antitumor activity against SR leukemia cell line; details: Homo sapiens, read-out: Log LC50 (the source's name) (converted); how it was run: as §2
SW-620 = assay: Antitumor activity against SW-620 cell line; details: Homo sapiens; how it was run: as §2
SK-MEL-5 = assay: Antitumor activity against SK-MEL-5 cell line; details: Homo sapiens; how it was run: as §2
SNB-75 = assay: Antitumor activity against SNB-75 cell line; details: Homo sapiens; how it was run: as §2
SK-OV-3 = assay: Antitumor activity against SK-OV-3 cell line; details: Homo sapiens, read-out: Log LC50 (the source's name) (converted); how it was run: as §2
SK-MEL-28 = assay: Antitumor activity against SK-MEL-28 cell line; details: Homo sapiens; how it was run: as §2
UACC-257 = assay: Antitumor activity against UACC-257 cell line; details: Homo sapiens; how it was run: as §2
U-251 = assay: Antitumor activity against U251 cell line; details: Homo sapiens; how it was run: as §2
UACC-62 = assay: Antitumor activity against UACC-62 cell line; details: Homo sapiens, read-out: Log LC50 (the source's name) (converted); how it was run: as §2
[2] = Mean log10 LC50 was determined; how it was run: as §2
DMS-273 = assay: Antitumor activity against DMS 273 cell line; details: Homo sapiens, read-out: Log LC50 (the source's name) (converted); how it was run: as §1
DLD-1 = assay: Antitumor activity against DLD-1 cell line; details: Homo sapiens; how it was run: as §1
HCC 2998 = assay: Antitumor activity against HCC2998 cell line; details: Homo sapiens, read-out: Log LC50 (the source's name) (converted); how it was run: as §1
SF-268 = assay: Antitumor activity against SF-268 cell line; details: Homo sapiens; how it was run: as §1
RXF 393 = assay: Antitumor activity against Renal cancer RXF-393 cell line; details: Homo sapiens; how it was run: as §1
OVCAR-4 = assay: Antitumor activity against OVCAR-4 cell line; details: Homo sapiens; how it was run: as §1
LOX IMVI [3] = assay: Antitumor activity against LOX IMV cell line; details: Homo sapiens, read-out: Log LC50 (the source's name) (converted); how it was run: as §1

CC(=O)OC1CCCn2c1nc1c2C(=O)C(C)=C(N2CC2)C1=O (stereo not given)
LC50 (A549): 32.4 µM | CC50 (CCRF-CEM): > 100 µM | CC50 (COLO 205): 18.2 µM | LC50 (DMS-114): 7.76 µM | LC50 (EKVX): 3.98 µM | CC50 (HCT-116): 17.8 µM | LC50 (HOP-62): 1.82 µM | CC50 (HL-60): > 100 µM | CC50 (HOP-92): > 100 µM | CC50 (HT-29): 1.82 µM | CC50 (K562): > 100 µM | CC50 (KM12): 5.25 µM | LC50 (concentration lethal to 50% of cells) (KM-20L2): 4.68 µM | LC50 (IGROV-1): 30.9 µM | LC50 (LXFL 529): 4.9 µM | LC50 (M14): 0.794 µM | LC50 (M19-MEL): 35.5 µM | LC50 (LOX IMVI [1]): 5.37 µM | LC50 (MOLT-4): > 100 µM | LC50 (Malme-3M): 2.34 µM | LC50 (NCI-H522): 3.72 µM | LC50 (NCI-H226): 3.98 µM | CC50 (OVCAR-8): 5.62 µM | LC50 (OVCAR-3): 6.31 µM | CC50 (NCI-H23): 3.98 µM | CC50 (NCI-H322M): 26.9 µM | CC50 (NCI-H460): 0.676 µM | LC50 (OVCAR-5): 4.9 µM | CC50 (RPMI-8226): > 100 µM | CC50 (CAKI-1): 3.31 µM | LC50 (786-0): 43.7 µM | CC50 (A498): 1.29 µM | CC50 (ACHN): 25.7 µM | LC50 (SN12C): 4.17 µM | LC50 (TK-10): 25.1 µM | LC50 (concentration lethal to 50% of cancer cells) (UO-31): 20 µM | CC50 (SK-MEL-2): 3.8 µM | LC50 (concentration lethal to 50% of cells) (SF-539): 14.1 µM | LC50 (SNB-19): 5.89 µM | CC50 (SNB-): 33.1 µM | CC50 (SR): > 100 µM | LC50 (SW-620): 53.7 µM | LC50 (SK-MEL-5): 0.661 µM | LC50 (SNB-75): 4.57 µM | CC50 (SK-OV-3): 7.08 µM | LC50 (SK-MEL-28): 6.03 µM | LC50 (UACC-257): 3.8 µM | LC50 (U-251): 3.39 µM | CC50 (UACC-62): 4.9 µM | Mean log LC50 [2]: -5.04 | CC50 (DMS-273): 5.37 µM | LC50 (DLD-1): 87.1 µM | CC50 (HCC 2998): 3.09 µM | LC50 (SF-268): 0.692 µM | LC50 (RXF 393): 4.68 µM | LC50 (OVCAR-4): 5.89 µM

CC(=O)OC1CCn2c1nc1c2C(=O)C(C)=C(N2CC2)C1=O (stereo not given)
CC50 (LOX IMVI [3]): < 0.01 µM | LC50 (Malme-3M): 0.055 µM | LC50 (SK-MEL-5): < 0.01 µM | Mean log LC50 [2]: -6.61
